Converted amounts (≈) assume the structure as drawn. A value given as a limit tells only on which side of the number the result lay.

The test system of this assay is HL-60. Description: Cytotoxicity against human HL-60 cells after 72 hrs by MTT assay. In kind it is functional, cell-based. As to conditions: HL-60, 72 h. The method in brief: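 HL-60 human promyelocytic leukemia cells grown in RPMI 1640 with 10% FBS, L-glutamine and penicillin/streptomycin. Seeded at 3 × 10^4 cells/mL and preincubated 24 h at 37 °C in 5% CO2. Samples added in EtOH–H2O (1:1) at final 0.0001–50 µg/mL, with vehicle controls, for 72 h. MTT then 4 h, formazan dissolved in DMSO, read at 550 nm. IC50 taken from dose-response curves of samples giving >50% inhibition at 10 µg/mL.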

As usually defined, the IC50 is the midpoint of a concentration-inhibition curve. Lower therefore signals inhibition by little substance. The molecule `C[C@@H]1O[C@@H](O[C@H]2[C@H](O[C@H]3CC[C@]4(C)[C@H]5CC=C6[C@@H]7CC(C)(C)CC[C@]7(C(=O)O)CC[C@@]6(C)[C@]5(C)CC[C@H]4C3(C)C)OC[C@H](O)[C@@H]2O)[C@H](O)[C@H](O[C@@H]2O[C@H](CO)[C@@H](O)[C@H](O)[C@H]2O)[C@H]1O` yielded a 50% inhibitory concentration (IC50) of 3.6 µg/mL (≈ 4.01 µM).
Turning to `COc1cc([C@@H]2c3cc4c(cc3[C@@H](O[C@@H]3O[C@@H]5CO[C@@H](C)O[C@H]5[C@H](O)[C@H]3O)[C@H]3COC(=O)[C@H]23)OCO4)cc(OC)c1O` [ETOPOSIDE], the concentration for half-maximal inhibition (IC50) is 0.3 µg/mL (≈ 0.51 µM).
In the case of `C[C@@H]1O[C@@H](O[C@H]2[C@H](O[C@H]3CC[C@]4(C)[C@H]5CC=C6[C@@H]7CC(C)(C)CC[C@]7(C(=O)O)CC[C@@]6(C)[C@]5(C)CC[C@H]4C3(C)C)OC[C@H](O)[C@@H]2O)[C@H](O)[C@H](O)[C@H]1O`, the concentration for half-maximal inhibition (IC50) worked out at 4.4 µg/mL (≈ 5.99 µM).
Molecule `CC1(C)CC[C@]2(C(=O)O)CC[C@]3(C)C(=CC[C@@H]4[C@@]5(C)CC[C@H](O)C(C)(C)[C@@H]5CC[C@]43C)[C@@H]2C1` [OLEANOLIC_ACID] yielded an IC50 of over 50 µg/mL.
`C[C@@H]1O[C@@H](O[C@H]2[C@H](O[C@H]3CC[C@]4(C)[C@H]5CC=C6[C@@H]7CC(C)(C)CC[C@]7(C(=O)O)CC[C@@]6(C)[C@]5(C)CC[C@H]4C3(C)C)OC[C@H](O)[C@@H]2O)[C@H](O)[C@H](O[C@@H]2O[C@H](CO)[C@@H](O[C@@H]3O[C@H](CO)[C@@H](O)[C@H](O)[C@H]3O)[C@H](O)[C@H]2O)[C@H]1O` gave a half-inhibitory concentration (IC50) of 2.6 µg/mL (≈ 2.45 µM).
Under `C[C@@H]1O[C@@H](O[C@H]2[C@H](O[C@H]3CC[C@@]4(C)[C@@H](CC[C@]5(C)[C@@H]4CC=C4[C@@H]6CC(C)(C)CC[C@]6(C(=O)O)CC[C@]45C)[C@]3(C)CO)OC[C@H](O)[C@@H]2O)[C@H](O)[C@H](O[C@@H]2O[C@H](CO)[C@@H](O)[C@H](O)[C@H]2O)[C@H]1O` stands 7.8 µg/mL (≈ 8.54 µM); under `COc1cc([C@@H]2c3cc4c(c(O)c3C[C@H]3COC(=O)[C@@H]32)OCO4)cc(OC)c1OC` [BETA-PELTATIN A], 0.0052 µg/mL (≈ 0.0125 µM).
Under `COC(=O)[C@]12CCC(C)(C)C[C@H]1C1=CC[C@@H]3[C@@]4(C)CC[C@H](O[C@@H]5OC[C@H](O)[C@H](O)[C@H]5O[C@@H]5O[C@@H](C)[C@H](O)[C@@H](O[C@@H]6O[C@H](CO)[C@@H](O[C@@H]7O[C@H](CO)[C@@H](O)[C@H](O)[C@H]7O)[C@H](O)[C@H]6O)[C@H]5O)C(C)(C)[C@@H]4CC[C@@]3(C)[C@]1(C)CC2` stands 7.8 µg/mL (≈ 7.27 µM).
As to `COC(=O)[C@]12CCC(C)(C)C[C@H]1C1=CC[C@@H]3[C@@]4(C)CC[C@H](O[C@@H]5OC[C@H](O)[C@H](O)[C@H]5O[C@@H]5O[C@@H](C)[C@H](O)[C@@H](O[C@@H]6O[C@H](CO)[C@@H](O)[C@H](O)[C@H]6O)[C@H]5O)[C@@](C)(CO)[C@@H]4CC[C@@]3(C)[C@]1(C)CC2`, the IC50 was 8 µg/mL (≈ 8.63 µM).
For `C[C@@H]1O[C@@H](O[C@H]2[C@H](O[C@H]3CC[C@@]4(C)[C@@H](CC[C@]5(C)[C@@H]4CC=C4[C@@H]6CC(C)(C)CC[C@]6(C(=O)O)CC[C@]45C)[C@]3(C)CO)OC[C@H](O[C@@H]3O[C@H](CO)[C@@H](O)[C@H](O)[C@H]3O)[C@@H]2O)[C@H](O)[C@H](O)[C@H]1O` [HEDERACOLCHISIDE A], the IC50 worked out at 3.8 µg/mL (≈ 4.16 µM).
In the case of `C[C@@H]1O[C@@H](O[C@H]2[C@H](O[C@H]3CC[C@]4(C)[C@H]5CC=C6[C@@H]7CC(C)(C)CC[C@]7(C(=O)O)CC[C@@]6(C)[C@]5(C)CC[C@H]4C3(C)C)OC[C@H](O[C@@H]3O[C@H](CO)[C@@H](O)[C@H](O)[C@H]3O)[C@@H]2O)[C@H](O)[C@H](O)[C@H]1O` [HEDERACOLCHISIDE A1], 2.3 µg/mL (≈ 2.56 µM) corresponded to half-maximal inhibition (IC50).
Under `COc1cc([C@@H]2OC[C@@H]3[C@H]2CO[C@H]3c2ccc(O)c(OC)c2)ccc1O` [(+)-PINORESINOL] stands over 10 µg/mL; under `CC1(C)CC[C@]2(C(=O)O)CC[C@]3(C)C(=CC[C@@H]4[C@@]5(C)CC[C@H](O[C@@H]6OC[C@H](O[C@@H]7O[C@H](CO)[C@@H](O)[C@H](O)[C@H]7O)[C@H](O)[C@H]6O)[C@@](C)(CO)[C@@H]5CC[C@]43C)[C@@H]2C1`, over 10 µg/mL; under `C[C@@H]1O[C@@H](O[C@H]2[C@H](O[C@H]3CC[C@]4(C)[C@H]5CC=C6[C@@H]7CC(C)(C)CC[C@]7(C(=O)O)CC[C@@]6(C)[C@]5(C)CC[C@H]4C3(C)C)OC[C@H](O[C@@H]3O[C@H](CO)[C@@H](O)[C@H](O)[C@H]3O)[C@@H]2O)[C@H](O)[C@H](O[C@@H]2O[C@H](CO)[C@@H](O[C@@H]3O[C@H](CO)[C@@H](O)[C@H](O)[C@H]3O)[C@H](O)[C@H]2O)[C@H]1O`, 2.7 µg/mL (≈ 2.21 µM).
On to `C[C@@H]1O[C@@H](O[C@H]2[C@H](O[C@H]3CC[C@@]4(C)[C@@H](CC[C@]5(C)[C@@H]4CC=C4[C@@H]6CC(C)(C)CC[C@]6(C(=O)O)CC[C@]45C)[C@]3(C)CO)OC[C@H](O)[C@@H]2O)[C@H](O)[C@H](O)[C@H]1O` [ALPHA-HEDERIN], for which the IC50 came to 7.1 µg/mL (≈ 9.45 µM).

(Values after ChEMBL document CHEMBL1144110, “Triterpene saponins and lignans from the roots of Pulsatilla chinensis and their cytotoxic activity against HL-60 cells” (J Nat Prod, 1999).)
